Data from ChEMBL document CHEMBL1157795, “Structure-activity relationship of an ozonide carboxylic acid (OZ78) against Fasciola hepatica” (2010).
Calls of active or inactive are those of the source. The calls are words filed in the database; no cut-off is given here.

test system: Fasciola hepatica; test: Antiparasitic activity against Fasciola hepatica infected in rat assessed as reduction in worm burden at 50 mg/kg, po administered as single dose measured after 6 days post treatment; type: functional; set-up: scale not given: the % may be the effect or the level left
Method in brief: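 Female Wistar rats (~100 g), each infected with ~20 F. hepatica metacercariae, dosed orally once at 8 weeks post-infection with 50 mg/kg suspended in 7% (v/v) Tween 80 plus 3% (v/v) EtOH. Day 6 after treatment: CO2 sacrifice, adult flukes counted from bile ducts and liver. Worm burden reduction versus untreated control rats (mean totals); Kruskal-Wallis significance.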

SMILES | Activity
CCOC(=O)C[C@H]1CC[C@]2(CC1)OO[C@]1(O2)C2CC3CC(C2)CC1C3 | 36%

test system: Fasciola hepatica; test: Antiparasitic activity against Fasciola hepatica infected in rat assessed as reduction in worm burden at 100 mg/kg, po administered as single dose measured after 6 days post treatment; type: functional; set-up: scale not given: the % may be the effect or the level left
Method in brief: (§1)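 Female Wistar rats (~100 g) infected with ~20 F. hepatica metacercariae each; at 8 weeks post-infection given a single 100 mg/kg oral dose as suspension in 7% (v/v) Tween 80 / 3% (v/v) EtOH. Killed by CO2 on day 6 post-treatment; adult flukes recovered from bile ducts and livers. Mean total worm burden compared with untreated controls; cures scored; Kruskal-Wallis test, 5% level.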

SMILES | Activity
O=C(O)C[C@H]1CC[C@]2(CC1)OO[C@]1(O2)C2CC3CC1CC(C2)C3F (some centres not stated) | 76%
O=C(O)CC[C@H]1CC[C@]2(CC1)OO[C@]1(O2)C2CC3CC(C2)CC1C3 | 14%
O=C(O)C(=O)NC[C@H]1CC[C@]2(CC1)OO[C@]1(O2)C2CC3CC(C2)CC1C3 | 14%
O=C(O)C[C@H]1CC[C@@]2(CC1)C[C@@]1(OO2)C2CC3CC(C2)CC1C3 | 7%
C[C@H]1[C@H](OC(=O)CCC(=O)O)O[C@@H]2O[C@@]3(C)CC[C@H]4[C@H](C)CC[C@@H]1[C@@]24OO3 [ARTESUNATE] | 30%
COC(=O)C[C@H]1CC[C@]2(CC1)OO[C@]1(O2)C2CC3CC(C2)CC1C3 | 99%
O=C(C[C@H]1CC[C@]2(CC1)OO[C@]1(O2)C2CC3CC(C2)CC1C3)NO | 34%
O=C(O)C[C@@H]1CCC[C@]2(C1)OOC1(O2)C2CC3CC(C2)CC1C3 (relative stereo) | 90%
O=C(O)C[C@H]1CC[C@]2(CC1)OO[C@]1(O2)C2CC3CC1C[C@@](F)(C3)C2 | 80%
O=C([O-])CN1CC[C@]2(CC1)OO[C@]1(O2)C2CC3CC(C2)CC1C3.[Na+] | 0%
O=C(O)C[C@H]1CC[C@]2(CC1)OO[C@]1(O2)C2CC3CC1CC(C2)C3(F)F | 80%
O=C(O)C(C(=O)O)[C@H]1CC[C@]2(CC1)OO[C@]1(O2)C2CC3CC(C2)CC1C3 | 0%
O=C(O)C[C@H]1CCCC[C@@]12OOC1(O2)C2CC3CC(C2)CC1C3 (some centres not stated) | 46%
O=C(O)C[C@H]1CC[C@]2(CC1)OO[C@]1(O2)C2CC3CC(C2)CC1C3 | 100%
O=C(O)C[C@H]1CC[C@@]2(CC1)OO[C@@]1(O2)C2CC3CC(C2)CC1C3 | 95%
O=C(O)[C@H]1CC[C@]2(CC1)OO[C@]1(O2)C2CC3CC(C2)CC1C3 | 52%
CS(=O)(=O)NC(=O)C[C@H]1CC[C@]2(CC1)OO[C@]1(O2)C2CC3CC(C2)CC1C3 | 100%
NNC(=O)C[C@H]1CC[C@]2(CC1)OO[C@]1(O2)C2CC3CC(C2)CC1C3 | 12%
NC(=O)C[C@H]1CC[C@]2(CC1)OO[C@]1(O2)C2CC3CC(C2)CC1C3 | 7%
O=C(O)C[C@H]1CC[C@]2(CC1)OO[C@@]1(CCCCC1)O2 | 0%
N=C(N)NC(=O)C[C@H]1CC[C@]2(CC1)OO[C@]1(O2)C2CC3CC(C2)CC1C3 | 0%
O=C(O)CNC(=O)C[C@H]1CC[C@]2(CC1)OO[C@]1(O2)C2CC3CC(C2)CC1C3 | 86%
O=C(C[C@H]1CC[C@]2(CC1)OO[C@]1(O2)C2CC3CC(C2)CC1C3)N1CCNCC1 | 0%
O=C(O)C[C@H]1CC[C@]2(CC1)OO[C@]1(O2)C2CCCC1CCC2 | 51%
O=C(O)C[C@H]1CC[C@]2(CC1)OC[C@]1(O2)C2CC3CC(C2)CC1C3 | 0%
CCOP(=O)([O-])C[C@H]1CC[C@]2(CC1)OO[C@]1(O2)C2CC3CC(C2)CC1C3.[K+] | 16%
O=C(C[C@H]1CC[C@]2(CC1)OO[C@]1(O2)C2CC3CC(C2)CC1C3)NCCS(=O)(=O)[O-].[Na+] | 0%

test system: Fasciola hepatica; test: Antiparasitic activity against Fasciola hepatica infected in rat assessed as induction of cure at 100 mg/kg, po administered as single dose measured after 6 days post; type: functional, organism-based; set-up: dose 100 mg/kg; method in brief: as §1

SMILES | Activity
O=C(O)CC[C@H]1CC[C@]2(CC1)OO[C@]1(O2)C2CC3CC(C2)CC1C3 | inactive
O=C(O)C(=O)NC[C@H]1CC[C@]2(CC1)OO[C@]1(O2)C2CC3CC(C2)CC1C3 | inactive
O=C(O)C[C@H]1CC[C@@]2(CC1)C[C@@]1(OO2)C2CC3CC(C2)CC1C3 | inactive
O=C(C[C@H]1CC[C@]2(CC1)OO[C@]1(O2)C2CC3CC(C2)CC1C3)NO | inactive
O=C([O-])CN1CC[C@]2(CC1)OO[C@]1(O2)C2CC3CC(C2)CC1C3.[Na+] | inactive
O=C(O)C[C@H]1CC[C@]2(CC1)OO[C@]1(O2)C2CC3CC1CC(C2)C3(F)F | inactive
O=C(O)C(C(=O)O)[C@H]1CC[C@]2(CC1)OO[C@]1(O2)C2CC3CC(C2)CC1C3 | inactive
O=C(O)C[C@H]1CCCC[C@@]12OOC1(O2)C2CC3CC(C2)CC1C3 (some centres not stated) | inactive
O=C(O)C[C@H]1CC[C@]2(CC1)OO[C@]1(O2)C2CC3CC(C2)CC1C3 | Active
CS(=O)(=O)NC(=O)C[C@H]1CC[C@]2(CC1)OO[C@]1(O2)C2CC3CC(C2)CC1C3 | Active
NNC(=O)C[C@H]1CC[C@]2(CC1)OO[C@]1(O2)C2CC3CC(C2)CC1C3 | inactive
NC(=O)C[C@H]1CC[C@]2(CC1)OO[C@]1(O2)C2CC3CC(C2)CC1C3 | inactive
O=C(O)C[C@H]1CC[C@]2(CC1)OO[C@@]1(CCCCC1)O2 | inactive
N=C(N)NC(=O)C[C@H]1CC[C@]2(CC1)OO[C@]1(O2)C2CC3CC(C2)CC1C3 | inactive
O=C(C[C@H]1CC[C@]2(CC1)OO[C@]1(O2)C2CC3CC(C2)CC1C3)N1CCNCC1 | inactive
O=C(O)C[C@H]1CC[C@]2(CC1)OO[C@]1(O2)C2CCCC1CCC2 | inactive
O=C(O)C[C@H]1CC[C@]2(CC1)OC[C@]1(O2)C2CC3CC(C2)CC1C3 | inactive
CCOP(=O)([O-])C[C@H]1CC[C@]2(CC1)OO[C@]1(O2)C2CC3CC(C2)CC1C3.[K+] | inactive
O=C(C[C@H]1CC[C@]2(CC1)OO[C@]1(O2)C2CC3CC(C2)CC1C3)NCCS(=O)(=O)[O-].[Na+] | inactive
